Test results as given in ChEMBL document CHEMBL3734687, “Mechanism of action of antiepileptic ceramide from Red Sea soft coral Sarcophyton auritum” (2015).
Calls of active or inactive are those of the source. The rule behind the calls is not given here.

Key:
Mus musculus [1] = organism: Mus musculus; experiment: Anticonvulsant activity in mouse assessed as time to death post pentylenetetrazole challenge measured for 20 mins; format: functional
How it was run: (§1)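 Mice given an acute pentylenetetrazole challenge (70 mg/kg, i.p.). Time to death recorded over a 20 min observation. Some groups were pretreated with bicuculline (0.1 mg/kg, i.p.) or ondansetron (1 mg/kg, i.p.) before the test agent. n = 6 per group. One-way ANOVA with Bonferroni post-test, P<0.05.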

Mus musculus [2] = experiment: Anxiolytic activity in mouse assessed as increase in time spent in the light area at 1 mg/kg, ip measured for 3 mins by dark-light transition test; format: functional, organism-based
How it was run: (§2)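 Dark-light transition box in mice, 3 min session. Cumulative time spent in the light area was recorded. Diazepam reference at 1 mg/kg i.p. Antagonist arms were pretreated with bicuculline (0.1 mg/kg, i.p.) or ondansetron (1 mg/kg, i.p.) before the test agent. n = 6. One-way ANOVA with Bonferroni comparisons, P<0.05.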

Mus musculus [3] = experiment: Anxiolytic activity in mouse assessed as increase in time spent in the open arm at 1 mg/kg measured for 3 mins by elevated plus maze test relative to vehicle treated control; format: functional, organism-based
How it was run: (§3)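 Elevated plus maze in mice, 3 min screen. Read-out is percent of time spent in the open arms versus vehicle-treated mice. Diazepam reference at 1 mg/kg. Pretreatment with bicuculline (0.1 mg/kg, i.p.) or ondansetron (1 mg/kg, i.p.) preceded the test agent. n = 6/group. One-way ANOVA followed by Bonferroni, P<0.05.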

Mus musculus [4] = experiment: Anxiolytic activity in mouse assessed as increase in time spent in the light area pretreated with 0.1 mg/kg, ip GABA-A blocker bicuculline followed by compound administration measured for 3 mins by dark-light transition test; format: functional, organism-based; how it was run: as §2
Mus musculus [5] = experiment: Anxiolytic activity in mouse assessed as increase in time spent in the light area pretreated with 1 mg/kg, ip 5-HT3 receptor blocker ondansetron followed by compound administration measured for 3 mins by dark-light transition test; format: functional, organism-based; how it was run: as §2
Mus musculus [6] = experiment: Anxiolytic activity in mouse assessed as increase in time spent in the open arm pretreated with 1 mg/kg, ip 5-HT3 receptor blocker ondansetron followed by compound administration measured for 3 mins by elevated plus maze test; format: functional, organism-based; how it was run: as §3
Mus musculus [7] = experiment: Anticonvulsant activity in mouse model of PTZ-induced seizures assessed as prolongation of death time post pentylenetetrazole challenge pretreated with 1 mg/kg, ip 5-HT3 receptor blocker ondansetron followed by compound administration measured for 20 mins; format: functional, organism-based; how it was run: as §1
Mus musculus [8] = organism: Mus musculus; experiment: Anxiolytic activity in mouse assessed as increase in time spent in the open arm measured for 3 mins by elevated plus maze test relative to vehicle treated control; format: functional, organism-based; how it was run: as §3
Mus musculus [9] = experiment: Anticonvulsant activity in mouse model of PTZ-induced seizures assessed as prolongation of death time post pentylenetetrazole challenge pretreated with 0.1 mg/kg, ip GABA-A blocker bicuculline followed by compound administration measured for 20 mins; format: functional, organism-based; how it was run: as §1
Mus musculus [10] = organism: Mus musculus; experiment: Anxiolytic activity in mouse assessed as increase in time spent in the light area measured for 3 mins by dark-light transition test; format: functional, organism-based; how it was run: as §2
Mus musculus [11] = experiment: Anxiolytic activity in mouse assessed as increase in time spent in the open arm pretreated with 0.1 mg/kg, ip GABA-A blocker bicuculline followed by compound administration measured for 3 mins by elevated plus maze test; format: functional, organism-based; how it was run: as §3

SMILES	Time (Mus musculus [1]) [s]	Activity (Mus musculus [2])	Activity (Mus musculus [3])	Activity (Mus musculus [4])	Activity (Mus musculus [5])	Activity (Mus musculus [6])	Activity (Mus musculus [7])	Activity (Mus musculus [8])	Activity (Mus musculus [9])	Activity (Mus musculus [10])	Activity (Mus musculus [11])
CN1C(=O)CN=C(c2ccccc2)c2cc(Cl)ccc21 [DIAZEPAM]	536	Active	Active								
CCCCCCCCCCCCCC/C=C/C=C/[C@@H](O)[C@H](CO)NC(=O)CCCCCCCCCCCC	911			inactive	Active	Active	Active	Active	inactive	Active	inactive
